# From ChEMBL document CHEMBL1152649, “Synthesis, cytotoxicity and human telomerase inhibition activities of a series of 1,2-heteroannelated anthraquinones and anthra[1,2-d]imidazole-6,11-dione homologues” (2009)
# Key:
# NCI-H460 = experiment: Antiproliferative activity against human NCI-H460 cells assessed as cell growth at 10 uM; type: functional; settings: read-out: Activity
# Method in brief: (§1)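 NCI 60 cell line panel, single-dose screen (10^-5 M) run by the developmental therapeutics program protocol. Results are given as growth percent of treated cells relative to untreated control cells for each line.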
# [1] = Cytotoxicity against human H1299 cells at 100 uM after 48 hrs by MTT assay; type: functional; settings: NCI-H1299, 48 h
# Method in brief: (§2)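 H1299 non-small cell lung cancer cells were grown in RPMI 1640 with 10% FBS, penicillin and streptomycin at 37 °C under 5% CO2. About 2 × 10³ cells per well were seeded and left 24 h. Compounds were dissolved fresh in DMSO, diluted into complete medium and applied for 48 h. MTT was then added for 4 h at 37 °C, followed by lysis buffer (20% SDS, 50% DMF) for 16 h, and absorbance was read at 550 nm.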
# SW-620 = experiment: Antiproliferative activity against human SW620 cells assessed as cell growth at 10 uM; type: functional; settings: read-out: Activity
# Method in brief: (§3)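 NCI 60 cell line panel, single dose (10^-5 M), run per the Developmental Therapeutics Program protocol (one dose mean graph). Each result is the growth percentage of treated cells relative to untreated control cells.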
# SK-OV-3 = experiment: Antiproliferative activity against human SKOV3 cells assessed as cell growth at 10 uM; type: functional; settings: read-out: Activity; method in brief: as §1
# NCI/ADR-RES = experiment: Antiproliferative activity against human NCI/ADR-RES cells assessed as cell growth at 10 uM; type: functional; settings: read-out: Activity; method in brief: as §1
# 786-0 = experiment: Antiproliferative activity against human 786-0 cells assessed as cell growth at 10 uM; type: functional; settings: read-out: Activity; method in brief: as §1
# HCC 2998 = experiment: Antiproliferative activity against human HCC2998 cells assessed as cell growth at 10 uM; type: functional; settings: read-out: Activity; method in brief: as §1
# CAKI-1 = experiment: Antiproliferative activity against human Caki1 cells assessed as cell growth at 10 uM; type: functional; settings: read-out: Activity; method in brief: as §1
# HOP-92 = experiment: Antiproliferative activity against human HOP92 cells assessed as cell growth at 10 uM; type: functional; settings: read-out: Activity; method in brief: as §1
# SF-268 = experiment: Antiproliferative activity against human SF268 cells assessed as cell growth at 10 uM; type: functional; settings: read-out: Activity; method in brief: as §1
# SK-MEL-5 = experiment: Antiproliferative activity against human SK-MEL-5 cells assessed as cell growth at 10 uM; type: functional; settings: read-out: Activity; method in brief: as §1
# MDA-MB-231 = experiment: Antiproliferative activity against human MDA-MB-231 cells assessed as cell growth at 10 uM; type: functional; settings: read-out: Activity; method in brief: as §1
# SK-MEL-28 = experiment: Antiproliferative activity against human SK-MEL-28 cells assessed as cell growth at 10 uM; type: functional; settings: read-out: Activity; method in brief: as §1
# NCI-H522 = experiment: Antiproliferative activity against human NCI-H522 cells assessed as cell growth at 10 uM; type: functional; settings: read-out: Activity; method in brief: as §1
# [2] = Antiproliferative activity against human Hs 578T cells assessed as cell growth at 10 uM; type: functional; settings: read-out: Activity; method in brief: as §1
# OVCAR-4 = experiment: Antiproliferative activity against human OVCAR4 cells assessed as cell growth at 10 uM; type: functional; settings: read-out: Activity; method in brief: as §1
# Malme-3M = experiment: Antiproliferative activity against human MALME-3M cells assessed as cell growth at 10 uM; type: functional; settings: read-out: Activity; method in brief: as §1
# TK-10 = experiment: Antiproliferative activity against human TK10 cells assessed as cell growth at 10 uM; type: functional; settings: read-out: Activity; method in brief: as §3
# HCT-15 = experiment: Antiproliferative activity against human HCT15 cells assessed as cell growth at 10 uM; type: functional; settings: read-out: Activity; method in brief: as §1
# HT-29 = experiment: Antiproliferative activity against human HT-29 cells assessed as cell growth at 10 uM; type: functional; settings: read-out: Activity; method in brief: as §1
# CCRF-CEM = experiment: Antiproliferative activity against human CCRF-CEM cells assessed as cell growth at 10 uM; type: functional; settings: read-out: Activity; method in brief: as §1
# SF-295 = experiment: Antiproliferative activity against human SF295 cells assessed as cell growth at 10 uM; type: functional; settings: read-out: Activity; method in brief: as §1
# T47D = experiment: Antiproliferative activity against human T47D cells assessed as cell growth at 10 uM; type: functional; settings: read-out: Activity; method in brief: as §3
# NCI-H322M = experiment: Antiproliferative activity against human NCI-H322M cells assessed as cell growth at 10 uM; type: functional; settings: read-out: Activity; method in brief: as §1
# SNB-75 = experiment: Antiproliferative activity against human SNB75 cells assessed as cell growth at 10 uM; type: functional; settings: read-out: Activity; method in brief: as §3
# SR = experiment: Antiproliferative activity against human SR cells assessed as cell growth at 10 uM; type: functional; settings: read-out: Activity; method in brief: as §3
# [3] = molecular target: Telomerase reverse transcriptase (Homo sapiens) (UniProt O14746); experiment: Inhibition of TERT in human H1299 cells assessed as residual transcriptional activity at 10 uM after 24 hrs by SEAP reporter gene assay; values are per cent of control
# MDA-MB-435 = experiment: Antiproliferative activity against human MDA-MB-435 cells assessed as cell growth at 10 uM; type: functional; settings: read-out: Activity; method in brief: as §1
# UACC-62 = experiment: Antiproliferative activity against human UACC62 cells assessed as cell growth at 10 uM; type: functional; settings: read-out: Activity; method in brief: as §3
# [4] = molecular target: Telomerase reverse transcriptase (Homo sapiens) (UniProt O14746); experiment: Inhibition of TERT in human H1299 cells assessed as residual transcriptional activity at 100 uM after 24 hrs by SEAP reporter gene assay; values are per cent of control
# ACHN = experiment: Antiproliferative activity against human ACHN cells assessed as cell growth at 10 uM; type: functional; settings: read-out: Activity; method in brief: as §1
# [5] = Cytotoxicity against human H1299 cells at 10 uM after 48 hrs by MTT assay; type: functional; settings: NCI-H1299, 48 h; method in brief: as §2
# OVCAR-8 = experiment: Antiproliferative activity against human OVCAR8 cells assessed as cell growth at 10 uM; type: functional; settings: read-out: Activity; method in brief: as §1
# A498 = experiment: Antiproliferative activity against human A498 cells assessed as cell growth at 10 uM; type: functional; settings: read-out: Activity; method in brief: as §1
# OVCAR-3 = experiment: Antiproliferative activity against human OVCAR-3 cells assessed as cell growth at 10 uM; type: functional; settings: read-out: Activity; method in brief: as §1
# A549 = experiment: Antiproliferative activity against human A549 cells assessed as cell growth at 10 uM; type: functional; settings: read-out: Activity; method in brief: as §1
# MCF7 = experiment: Antiproliferative activity against human MCF7 cells assessed as cell growth at 10 uM; type: functional; settings: read-out: Activity; method in brief: as §1
# PC-3 = experiment: Antiproliferative activity against human PC3 cells assessed as cell growth at 10 uM; type: functional; settings: read-out: Activity; method in brief: as §1
# U-251 = experiment: Antiproliferative activity against human U251 cells assessed as cell growth at 10 uM; type: functional; settings: read-out: Activity; method in brief: as §3
# MOLT-4 = experiment: Antiproliferative activity against human MOLT4 cells assessed as cell growth at 10 uM; type: functional; settings: read-out: Activity; method in brief: as §1
# LOX IMVI = experiment: Antiproliferative activity against human LOXIMVI cells assessed as cell growth at 10 uM; type: functional; settings: read-out: Activity; method in brief: as §1
# NCI-H23 = experiment: Antiproliferative activity against human NCI-H23 cells assessed as cell growth at 10 uM; type: functional; settings: read-out: Activity; method in brief: as §1
# M14 = experiment: Antiproliferative activity against human M14 cells assessed as cell growth at 10 uM; type: functional; settings: read-out: Activity; method in brief: as §1
# UO-31 = experiment: Antiproliferative activity against human UO31 cells assessed as cell growth at 10 uM; type: functional; settings: read-out: Activity; method in brief: as §3
# EKVX = experiment: Antiproliferative activity against human EKVX cells assessed as cell growth at 10 uM; type: functional; settings: read-out: Activity; method in brief: as §1
# HL-60(TB) = experiment: Antiproliferative activity against human HL-60(TB) cells assessed as cell growth at 10 uM; type: functional; settings: read-out: Activity
# Method in brief: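 NCI Developmental Therapeutics Program 60-cell-line one-dose screen at 10^-5 M. Readout is growth percentage of treated cells relative to untreated control cells.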
# HCT-116 = experiment: Antiproliferative activity against human HCT116 cells assessed as cell growth at 10 uM; type: functional; settings: read-out: Activity; method in brief: as §1
# Chain of Telomerase reverse transcriptase (Homo sapiens) (O14746 whole entry): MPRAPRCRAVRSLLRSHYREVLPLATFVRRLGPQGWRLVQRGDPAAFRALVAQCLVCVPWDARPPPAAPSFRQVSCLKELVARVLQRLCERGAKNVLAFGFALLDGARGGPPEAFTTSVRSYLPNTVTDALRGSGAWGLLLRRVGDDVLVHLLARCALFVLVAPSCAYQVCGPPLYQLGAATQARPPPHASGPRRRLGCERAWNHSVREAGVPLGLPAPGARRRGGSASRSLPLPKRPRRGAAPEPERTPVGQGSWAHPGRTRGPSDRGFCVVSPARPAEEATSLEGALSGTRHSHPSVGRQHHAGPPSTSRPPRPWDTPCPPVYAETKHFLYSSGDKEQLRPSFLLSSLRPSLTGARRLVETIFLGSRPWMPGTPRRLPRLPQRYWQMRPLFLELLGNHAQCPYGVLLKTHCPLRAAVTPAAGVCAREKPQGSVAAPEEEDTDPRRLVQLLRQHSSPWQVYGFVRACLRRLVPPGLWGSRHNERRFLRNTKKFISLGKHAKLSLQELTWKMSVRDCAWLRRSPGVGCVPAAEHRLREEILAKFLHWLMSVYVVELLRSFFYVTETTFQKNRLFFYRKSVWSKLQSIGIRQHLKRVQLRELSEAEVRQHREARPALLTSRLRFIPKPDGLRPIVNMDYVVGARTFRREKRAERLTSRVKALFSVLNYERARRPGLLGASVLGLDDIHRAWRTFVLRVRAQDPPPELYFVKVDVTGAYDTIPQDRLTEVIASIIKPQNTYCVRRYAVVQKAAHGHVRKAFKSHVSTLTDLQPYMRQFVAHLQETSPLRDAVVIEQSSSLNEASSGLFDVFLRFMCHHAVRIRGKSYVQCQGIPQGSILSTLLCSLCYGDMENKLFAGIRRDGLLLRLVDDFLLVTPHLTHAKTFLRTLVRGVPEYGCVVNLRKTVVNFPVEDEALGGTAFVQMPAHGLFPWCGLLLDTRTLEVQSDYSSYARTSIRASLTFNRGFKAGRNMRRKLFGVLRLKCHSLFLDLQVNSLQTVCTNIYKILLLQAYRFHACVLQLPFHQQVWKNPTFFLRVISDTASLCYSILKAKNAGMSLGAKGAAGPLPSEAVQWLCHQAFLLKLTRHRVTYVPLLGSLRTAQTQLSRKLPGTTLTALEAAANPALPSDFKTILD
structure (smiles),measurement,setting,value
O=C1c2ccccc2C(=O)c2c1ccc1nc(-c3ccc(Br)cc3)[nH]c21,growth at 10 µM,NCI-H460,96.2%
same,viability at 100 µM,[1],20%
same,growth at 10 µM,SW-620,95%
same,growth at 10 µM,SK-OV-3,105%
same,growth at 10 µM,NCI/ADR-RES,93.7%
same,growth at 10 µM,786-0,111%
same,growth at 10 µM,HCC 2998,98.1%
same,growth at 10 µM,CAKI-1,86.6%
same,growth at 10 µM,HOP-92,83.5%
same,growth at 10 µM,SF-268,106%
same,growth at 10 µM,SK-MEL-5,87.1%
same,growth at 10 µM,MDA-MB-231,92.3%
same,growth at 10 µM,SK-MEL-28,131%
same,growth at 10 µM,NCI-H522,76.5%
same,growth at 10 µM,[2],181%
same,growth at 10 µM,OVCAR-4,94.1%
same,growth at 10 µM,Malme-3M,224%
same,growth at 10 µM,TK-10,280%
same,growth at 10 µM,HCT-15,96.6%
same,growth at 10 µM,HT-29,98.8%
same,growth at 10 µM,CCRF-CEM,98.7%
same,growth at 10 µM,SF-295,119%
same,growth at 10 µM,T47D,97.3%
same,growth at 10 µM,NCI-H322M,167%
same,growth at 10 µM,SNB-75,87.3%
same,growth at 10 µM,SR,92.4%
same,residual activity,[3],71%
same,growth at 10 µM,MDA-MB-435,110%
same,growth at 10 µM,UACC-62,105%
same,residual activity,[4],36%
same,growth at 10 µM,ACHN,91.4%
same,viability at 10 µM,[5],85%
same,growth at 10 µM,OVCAR-8,96.3%
same,growth at 10 µM,A498,117%
same,growth at 10 µM,OVCAR-3,100%
same,growth at 10 µM,A549,95%
same,growth at 10 µM,MCF7,75.3%
same,growth at 10 µM,PC-3,88.7%
same,growth at 10 µM,U-251,105%
same,growth at 10 µM,MOLT-4,101%
same,growth at 10 µM,LOX IMVI,102%
same,growth at 10 µM,NCI-H23,93.1%
same,growth at 10 µM,M14,102%
same,growth at 10 µM,UO-31,66.2%
same,growth at 10 µM,EKVX,82.7%
same,growth at 10 µM,HL-60(TB),100%
same,growth at 10 µM,HCT-116,99.6%
Cc1ccc(-c2nc3ccc4c(c3[nH]2)C(=O)c2ccccc2C4=O)cc1,growth at 10 µM,NCI-H460,93.6%
same,viability at 100 µM,[1],16%
same,growth at 10 µM,SW-620,113%
same,growth at 10 µM,SK-OV-3,84.5%
same,growth at 10 µM,NCI/ADR-RES,104%
same,growth at 10 µM,786-0,113%
same,growth at 10 µM,HCC 2998,104%
same,growth at 10 µM,CAKI-1,110%
same,growth at 10 µM,HOP-92,77.3%
same,growth at 10 µM,SF-268,106%
same,growth at 10 µM,SK-MEL-5,88%
same,growth at 10 µM,MDA-MB-231,97.6%
same,growth at 10 µM,SK-MEL-28,154%
same,growth at 10 µM,NCI-H522,84.7%
same,growth at 10 µM,[2],138%
same,growth at 10 µM,OVCAR-4,96.8%
same,growth at 10 µM,Malme-3M,97.6%
same,growth at 10 µM,TK-10,154%
same,growth at 10 µM,HCT-15,100%
same,growth at 10 µM,HT-29,106%
same,growth at 10 µM,CCRF-CEM,101%
same,growth at 10 µM,SF-295,94.2%
same,growth at 10 µM,T47D,76%
same,growth at 10 µM,NCI-H322M,84.6%
same,growth at 10 µM,SNB-75,107%
same,growth at 10 µM,SR,114%
same,residual activity,[3],82%
same,growth at 10 µM,MDA-MB-435,105%
same,growth at 10 µM,UACC-62,90%
same,residual activity,[4],29%
same,growth at 10 µM,ACHN,101%
same,viability at 10 µM,[5],72%
same,growth at 10 µM,OVCAR-8,96.4%
same,growth at 10 µM,A498,176%
same,growth at 10 µM,OVCAR-3,96.1%
same,growth at 10 µM,A549,55.7%
same,growth at 10 µM,MCF7,41.9%
same,growth at 10 µM,PC-3,87.6%
same,growth at 10 µM,U-251,104%
same,growth at 10 µM,MOLT-4,106%
same,growth at 10 µM,LOX IMVI,104%
same,growth at 10 µM,NCI-H23,98.8%
same,growth at 10 µM,M14,106%
same,growth at 10 µM,UO-31,75.2%
same,growth at 10 µM,EKVX,91.2%
same,growth at 10 µM,HL-60(TB),125%
same,growth at 10 µM,HCT-116,99.8%
